Measured values from ChEMBL document CHEMBL4118207, “Docking Screens for Dual Inhibitors of Disparate Drug Targets for Parkinson's Disease” (J Med Chem, 2018).
The source made the active and inactive calls. No cut-off for these calls is given here.

Experiments:
Adenosine receptor A2a [1] = target: T1, Adenosine receptor A2a (Homo sapiens, UniProt P29274); assay: Displacement of [3H]ZM241385 from A2A receptor in human HeLa cell membranes at 10 uM after 30 mins by beta-scintillation counting method
T1 sequence (P29274 whole entry): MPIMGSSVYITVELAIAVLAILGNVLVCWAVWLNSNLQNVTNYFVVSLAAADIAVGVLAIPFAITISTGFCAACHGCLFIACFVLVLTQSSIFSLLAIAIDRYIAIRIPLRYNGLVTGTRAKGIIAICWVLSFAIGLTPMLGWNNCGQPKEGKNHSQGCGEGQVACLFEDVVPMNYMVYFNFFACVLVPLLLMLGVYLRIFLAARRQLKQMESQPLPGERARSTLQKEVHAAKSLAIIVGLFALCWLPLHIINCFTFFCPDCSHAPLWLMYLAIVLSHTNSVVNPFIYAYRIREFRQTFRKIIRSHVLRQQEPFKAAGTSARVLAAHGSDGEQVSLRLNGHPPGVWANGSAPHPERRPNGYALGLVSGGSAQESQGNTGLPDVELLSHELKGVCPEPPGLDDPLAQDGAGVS

Adenosine receptor A2a [2] = target: T1, Adenosine receptor A2a; assay: Displacement of [3H]ZM241385 from A2A receptor in human HeLa cell membranes after 30 mins by beta-scintillation counting method
[3] = target: T2, Amine oxidase [flavin-containing] B (Homo sapiens, UniProt P27338); assay: Inhibition of recombinant human MAO-B expressed in baculovirus infected BTI insect cells using tyramine as substrate preincubated for 30 mins followed by substrate addition measured after 60 mins by amplex red reagent based fluorescence assay
T2 sequence (P27338 whole entry): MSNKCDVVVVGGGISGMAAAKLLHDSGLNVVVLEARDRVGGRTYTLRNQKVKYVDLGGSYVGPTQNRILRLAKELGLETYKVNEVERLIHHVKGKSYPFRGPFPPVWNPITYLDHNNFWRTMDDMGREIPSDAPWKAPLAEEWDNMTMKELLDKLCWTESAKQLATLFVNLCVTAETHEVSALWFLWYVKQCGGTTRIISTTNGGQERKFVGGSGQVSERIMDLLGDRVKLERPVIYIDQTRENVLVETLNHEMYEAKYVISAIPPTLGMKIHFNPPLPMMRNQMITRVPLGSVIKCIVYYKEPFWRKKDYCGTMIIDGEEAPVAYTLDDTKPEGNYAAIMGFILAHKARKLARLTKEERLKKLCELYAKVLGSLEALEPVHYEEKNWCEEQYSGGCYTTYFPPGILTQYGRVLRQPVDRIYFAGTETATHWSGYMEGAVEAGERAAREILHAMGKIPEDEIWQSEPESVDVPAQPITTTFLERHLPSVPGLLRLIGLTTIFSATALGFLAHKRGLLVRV
How it was run: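 Recombinant human MAO-B, final 1 U/mL, in 50 mM Tris-HCl pH 7.5 with 0.05% CHAPS and 1% DMSO. Compounds dosed acoustically over 10^-9 to 10^-4 range, preincubated 30 min at room temperature. Interference controlled without enzyme, with added H2O2.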

Adenosine receptor A2a [4] = target: T1, Adenosine receptor A2a; assay: Displacement of [3H]ZM241385 from A2A receptor in human HeLa cell membranes at 30 uM after 30 mins by beta-scintillation counting method relative to control
[5] = target: T2, Amine oxidase [flavin-containing] B; assay: Inhibition of recombinant human MAO-B expressed in baculovirus infected BTI insect cells at 30 uM using tyramine as substrate preincubated for 30 mins followed by substrate addition measured after 60 mins by amplex red reagent based fluorescence assay relative to control; conditions: 1 h
[6] = target: T2, Amine oxidase [flavin-containing] B; assay: Inhibition of recombinant human MAO-B expressed in baculovirus infected BTI insect cells using tyramine as substrate preincubated for 30 mins followed by substrate addition measured after 60 mins in presence of Triton X-100 by amplex red reagent based fluorescence assay; conditions: 1 h
Adenosine receptor A2a [7] = target: T1, Adenosine receptor A2a; assay: Antagonist activity at human A2A receptor expressed in CHO cells assessed as inhibition of NECA-stimulated cAMP accumulation at 100 nM preincubated for 15 mins followed by NECA addition measured after 15 mins by enzyme immunoassay; assay type: functional, cell-based
How it was run: (§1)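 CHO cells stably transfected with human A2A receptor, seeded 10^4 cells/well 24 h before assay. Washed in DMEM/F-12 with 25 mM Hepes pH 7.4, then switched to the same buffer plus 20 µM rolipram. Compound preincubated 15 min at 37 °C, NECA added at several concentrations for 15 min at 37 °C. cAMP measured by enzyme immunoassay.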

SH-SY5Y = assay: Cytoprotection against 6-OHDA-induced neurotoxicity in human SH-SY5Y cells assessed as reduction in 6-OHDA-induced cell viability decrease at 0.15 uM preincubated for 3 hrs followed by 6-OHDA addition measured after 24 hrs by resazurin dye based assay relative to control; assay type: functional
How it was run: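 Human SH-SY5Y cells seeded 2.5 x 10^4/well in phenol-red-free DMEM with 1% FBS and 10 µM retinoic acid for 72 h to differentiate. Compound (0.1% v/v DMSO) pretreatment 3 h, then freshly prepared 20 µM 6-OHDA in saline/0.007% ascorbic acid for 24 h. Resazurin (0.02 mg/mL final) added for 2 h as the viability read-out.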

[8] = target: T2, Amine oxidase [flavin-containing] B; assay: Inhibition of recombinant human MAO-B expressed in baculovirus infected BTI insect cells at 10 uM using tyramine as substrate preincubated for 30 mins followed by substrate addition measured after 60 mins by amplex red reagent based fluorescence assay; conditions: 1 h
How it was run: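 Human recombinant MAO-B (final 1 U/mL) in 50 mM Tris-HCl pH 7.5, 0.05% CHAPS, 1% DMSO. Compound added from DMSO stock and pre-incubated 30 min at room temperature. Reaction started with tyramine (10 µM in 2-fold mix) and run 60 min at room temperature. HRP (final 0.1 U/mL) plus Amplex Red (final 10 µM) added; resorufin read at ex 535/em 590 nm over 30 min.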

Adenosine receptor A2a [9] = target: T1, Adenosine receptor A2a; assay: Antagonist activity at human A2A receptor expressed in CHO cells assessed as inhibition of NECA-stimulated cAMP accumulation at 1 uM preincubated for 15 mins followed by NECA addition measured after 15 mins by enzyme immunoassay; assay type: functional, cell-based; how it was run: as §1

inhibition (Adenosine receptor A2a [1]) | Ki (Adenosine receptor A2a [2]) [nM] | Structure (SMILES) | other results
inactive |  | O=C(Nc1nc2ccccc2[nH]1)c1ccccc1O | 
 | 31 | Nc1nn(-c2ccccc2)nc1C(=O)OCc1ccccc1 | IC50 [3]: 380 nM; inhibition (Adenosine receptor A2a [4]): > 60%; inhibition at 30 µM [5]: > 70%
inactive |  | Cc1ccc(C(=O)Nc2nc3ccccc3[nH]2)cc1C | 
 | 49 | Cc1ccccc1COC(=O)c1nn(-c2ccccc2)nc1N | IC50 [3]: 500 nM
inactive |  | Cc1ccc2nc(NC(=O)c3ccccc3)[nH]c2c1 | 
inactive |  | Cc1ccc(-n2nc(N)c(C(=O)CCc3ccccc3)n2)cc1 | 
inactive |  | Cc1ccccc1C(=O)Nc1nc2ccccc2[nH]1 | 
inactive |  | Cc1ccccc1-n1nc(N)c(C(=O)CCc2ccccc2)n1 | 
inactive | 2000 | Nc1nn(-c2ccccc2)nc1C(=O)CCc1ccccc1 | 
inactive | 250 | Cc1cccc(-n2nc(N)c(C(=O)CCc3ccccc3)n2)c1 | 
 | 2700 | O=C(Nc1nc2ccccc2[nH]1)c1ccccc1 | IC50 [3]: 5000 nM; inhibition (Adenosine receptor A2a [4]): > 60%; inhibition at 30 µM [5]: > 70%; inhibition (INH) [6]: Active
inactive | 630 | Nc1nn(-c2ccccc2Cl)nc1C(=O)CCc1ccccc1 | 
inactive |  | Nc1nn(-c2ccc(Cl)cc2)nc1C(=O)CCc1ccccc1 | 
 | 19 | COc1cccc(COC(=O)c2nn(-c3ccccc3)nc2N)c1 | inhibition (Adenosine receptor A2a [4]): > 60%; inhibition (Adenosine receptor A2a [7]): Active; Activity (SH-SY5Y): 13%
 | 1200 | C[C@@H]1Oc2ccc(Nc3ncnc4c3oc3ccccc34)cc2NC1=O | IC50 [3]: 1700 nM; inhibition (Adenosine receptor A2a [4]): > 60%; inhibition at 30 µM [5]: > 70%
inactive |  | Nc1nn(-c2ccccc2)nc1C(=O)O | inhibition (INH) [8]: Not Active
inactive | 530 | COc1cccc2nc(NC(=O)c3ccccc3)[nH]c12 | 
 | 150 | Cc1ccc(COC(=O)c2nn(-c3ccccc3)nc2N)cc1 | IC50 [3]: 3800 nM; inhibition (INH) [6]: Active
 |  | Cn1c(=O)c2c(nc(/C=C/c3cccc(Cl)c3)n2C)n(C)c1=O | Activity (SH-SY5Y): 13%
inactive |  | Cc1cccc(C(=O)Nc2nc3ccccc3[nH]2)c1 | 
 | 99 | O=C(Nc1nc2cccc(Cl)c2[nH]1)c1ccccc1 | inhibition (Adenosine receptor A2a [9]): Active; Activity (SH-SY5Y): 14%
inactive | 23 | Nc1nn(-c2ccccc2)nc1C(=O)NCc1ccccc1 | 
inactive |  | COc1cccc(C(=O)Nc2nc3ccccc3[nH]2)c1 | 

Structure (SMILES) | inhibition (Adenosine receptor A2a [1]) | Ki (Adenosine receptor A2a [2]) [nM] | other results
Cc1ccc(C(=O)Nc2nc3ccccc3[nH]2)cc1 | inactive |  | 
COc1cccc(CO)c1 | inactive |  | inhibition (INH) [8]: Not Active
